In ChEMBL document CHEMBL4339256, “Antibacterial Salinaphthoquinones from a Strain of the Bacterium Salinispora arenicola Recovered from the Marine Sediments of St. Peter and St. Paul Archipelago, Brazil” (2019):
The source made the active and inactive calls. No cut-off for these calls is given here.

Tests used:
[1] = tested on: Enterococcus faecalis; assay: Antimicrobial activity against vancomycin-resistant Enterococcus faecalis ATCC 51212 assessed as inhibition of microbial growth incubated for 24 hrs by broth microdilution assay; format: functional
Summary of the method: (§1)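 Strains pre-grown on Mueller Hinton agar 24 h at 35 ± 2 °C aerobically; colonies suspended in 0.85% NaCl, then diluted in Mueller Hinton broth to a final 5 × 10^5 CFU/mL. Broth microdilution per CLSI (2015) with 2-fold serial compound dilutions; rifampicin positive control. Incubated as above; MIC read as lowest concentration with no visible growth.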

[2] = tested on: Staphylococcus aureus; assay: Antimicrobial activity against methicillin-resistant Staphylococcus aureus ATCC 43300 assessed as inhibition of microbial growth incubated for 24 hrs by broth microdilution assay; format: functional; summary of the method: as §1
[3] = tested on: Enterococcus faecalis; assay: Antimicrobial activity against Enterococcus faecalis ATCC 29212 assessed as inhibition of microbial growth incubated for 24 hrs by broth microdilution assay; format: functional
Summary of the method: (§2)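 Strains first grown on Mueller Hinton agar 24 h at 35 ± 2 °C, aerobic. Colonies were suspended in sterile 0.85% (w/v) NaCl and diluted into Mueller Hinton broth to a final 5 × 10^5 CFU/mL. Broth microdilution followed CLSI (2015), with 2-fold serial dilutions of compound and rifampicin as positive control. Plates were incubated under the same conditions. MIC was read as the lowest concentration with no visible growth.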

[4] = tested on: Staphylococcus aureus; assay: Antimicrobial activity against Staphylococcus aureus ATCC 29213 assessed as inhibition of microbial growth incubated for 24 hrs by broth microdilution assay; format: functional; summary of the method: as §2
[5] = tested on: Escherichia coli; assay: Antimicrobial activity against Escherichia coli ATCC 25922 assessed as inhibition of microbial growth incubated for 24 hrs by broth microdilution assay; format: functional, organism-based; summary of the method: as §2

| Structure (SMILES) | MIC ([1]; ATCC 51212, 24 h) [µg/mL] | MIC ([2]; ATCC 43300, 24 h) [µg/mL] | MIC ([3]; ATCC 29212, 24 h) [µg/mL] | MIC ([4]; ATCC 29213, 24 h) [µg/mL] | MIC [1] | MIC [2] | MIC [4] | MIC [5] | MIC [3] |
| --- | --- | --- | --- | --- | --- | --- | --- | --- | --- |
| CC(=O)CC1(C)Oc2c(C)cc3c(c2C1=O)C(=O)C=C(N)C3=O (stereo unspecified) | 125 | 125 | 125 | 125 |  |  |  |  |  |
| Cc1cc(C)c(=O)oc1-c1c(O)c(C)cc2c1C(=O)C(N)=CC2=O |  |  | 125 |  | inactive | inactive | inactive |  |  |
| CO[C@H]1/C=C/O[C@@]2(C)Oc3c(C)c(O)c4c(O)c(c(/C=N/N5CCN(C)CC5)c(O)c4c3C2=O)NC(=O)/C(C)=C\C=C\[C@H](C)[C@H](O)[C@@H](C)[C@@H](O)[C@@H](C)[C@H](OC(C)=O)[C@@H]1C [RIFAMPIN] | ≤ 0.03 | ≤ 0.03 | ≤ 0.03 | ≤ 0.03 |  |  |  |  |  |
| Cc1cc(C)c(=O)oc1-c1c(O)c(C)cc2c1C(=O)C=C(N)C2=O | 125 | 62 | 16 | 31 |  |  |  | inactive |  |
| Cc1cc2c(c(O)c1O)C(=O)C=C(N)C2=O |  |  | 16 |  | inactive | inactive | inactive | inactive |  |
| Cc1cc2c(c(C(=O)[C@@H](C)C3OC4[C@H](C)C(OC(=O)[C@H]4C)C3C)c1O)C(=O)C=C(N)C2=O (stereo partly specified) |  |  |  |  | inactive | inactive | inactive |  | inactive |
